# Laboratory results as given in ChEMBL document CHEMBL3600382, “A-ring substituted 17β-arylsulfonamides of 17β-aminoestra-1,3,5(10)-trien-3-ol as highly potent reversible inhibitors of steroid sulfatase” (Bioorg Med Chem, 2015).
# pIC50: −log10 of the molar value.
# Legend:
# [1] = target: T1, Steryl-sulfatase (Homo sapiens, UniProt P08842); experiment: Inhibition of STS (unknown origin) using 4-MUS as substrate measured over 10 mins by fluorescence assay
# T1 sequence (P08842 whole entry): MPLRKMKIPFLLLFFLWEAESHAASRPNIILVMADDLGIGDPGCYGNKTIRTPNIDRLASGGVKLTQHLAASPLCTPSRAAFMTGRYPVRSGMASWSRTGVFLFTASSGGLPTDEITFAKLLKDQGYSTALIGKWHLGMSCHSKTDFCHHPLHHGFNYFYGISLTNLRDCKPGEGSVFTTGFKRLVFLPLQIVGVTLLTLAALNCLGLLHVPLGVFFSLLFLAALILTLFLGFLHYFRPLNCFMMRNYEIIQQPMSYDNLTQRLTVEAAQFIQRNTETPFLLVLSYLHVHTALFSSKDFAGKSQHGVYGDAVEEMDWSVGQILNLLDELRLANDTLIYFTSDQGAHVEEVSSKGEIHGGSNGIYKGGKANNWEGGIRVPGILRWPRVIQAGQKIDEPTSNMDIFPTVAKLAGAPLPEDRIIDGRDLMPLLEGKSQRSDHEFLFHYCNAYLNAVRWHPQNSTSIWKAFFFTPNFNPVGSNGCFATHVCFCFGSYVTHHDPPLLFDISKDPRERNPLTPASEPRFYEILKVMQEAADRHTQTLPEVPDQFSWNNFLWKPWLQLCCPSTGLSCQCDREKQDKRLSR
# Outline: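 Purified STS (10 nM final) in 0.1 M Tris-HCl pH 7.0 containing Triton X-100, 4-MUS 200 µM final, and inhibitor at eleven concentrations (5 nM–5 µM). Ex 360/em 460 fluorescence read over 10 min at 24 °C, in quadruplicate, with no-enzyme controls. Vi/V0 from initial rates fit to a slope-factor equation. For tight binders, Ki app is the y-intercept of IC50 vs [E] (10–80 nM).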
# [2] = tested on: PC-3; experiment: Cytotoxicity against human PC3 cells; format: functional
# [3] = tested on: OVCAR-3; experiment: Cytotoxicity against human OVCAR3 cells; format: functional
# [4] = tested on: RXF 393; experiment: Cytotoxicity against human RXF393 cells; format: functional
# [5] = Cytotoxicity against human NCI-ADR-RES cells; format: functional
# [6] = tested on: HOP-92; experiment: Cytotoxicity against human HOP92 cells; format: functional
# [7] = tested on: CAKI-1; experiment: Cytotoxicity against human Caki1 cells; format: functional
# [8] = tested on: T47D; experiment: Cytotoxicity against human T47D cells; format: functional
# [9] = tested on: SNB-75; experiment: Cytotoxicity against human SNB75 cells; format: functional
# [10] = tested on: TK-10; experiment: Cytotoxicity against human TK10 cells; format: functional
# [11] = tested on: COLO 205; experiment: Cytotoxicity against human COLO205 cells; format: functional
# [12] = tested on: MOLT-4; experiment: Cytotoxicity against human MOLT4 cells; format: functional
# [13] = tested on: SK-OV-3; experiment: Cytotoxicity against human SKOV3 cells; format: functional
# [14] = tested on: MDA-MB-468; experiment: Cytotoxicity against human MDA-MB-468 cells; format: functional
# [15] = tested on: SF-295; experiment: Cytotoxicity against human SF295 cells; format: functional
# [16] = tested on: IGROV-1; experiment: Cytotoxicity against human IGROV1 cells; format: functional
# [17] = tested on: HL-60(TB); experiment: Cytotoxicity against human HL-60(TB) cells; format: functional
# [18] = tested on: A498; experiment: Cytotoxicity against human A498 cells; format: functional
# [19] = tested on: 786-0; experiment: Cytotoxicity against human 786-0 cells; format: functional
# [20] = Cytotoxicity against human EKVX cells; format: functional
# [21] = tested on: NCI-H460; experiment: Cytotoxicity against human NCI-H460 cells; format: functional
# [22] = tested on: KM12; experiment: Cytotoxicity against human KM12 cells; format: functional
# [23] = tested on: SF-268; experiment: Cytotoxicity against human SF268 cells; format: functional
# [24] = tested on: LOX IMVI; experiment: Cytotoxicity against human LOXIMVI cells; format: functional
# [25] = tested on: OVCAR-5; experiment: Cytotoxicity against human OVCAR5 cells; format: functional
# [26] = tested on: MCF7; experiment: Cytotoxicity against human MCF7 cells; format: functional
# [27] = tested on: BT-549; experiment: Cytotoxicity against human BT549 cells; format: functional
# [28] = tested on: ACHN; experiment: Cytotoxicity against human ACHN cells; format: functional
# [29] = tested on: SK-MEL-5; experiment: Cytotoxicity against human SK-MEL-5 cells; format: functional
# [30] = tested on: MDA-MB-231; experiment: Cytotoxicity against human MDA-MB-231 cells; format: functional
# [31] = tested on: U-251; experiment: Cytotoxicity against human U251 cells; format: functional
# [32] = tested on: CCRF-CEM; experiment: Cytotoxicity against human CCRF-CEM cells; format: functional
# [33] = tested on: HT-29; experiment: Cytotoxicity against human HT-29 cells; format: functional
# [34] = tested on: M14; experiment: Cytotoxicity against human M14 cells; format: functional
# [35] = tested on: OVCAR-8; experiment: Cytotoxicity against human OVCAR8 cells; format: functional
# [36] = tested on: SW-620; experiment: Cytotoxicity against human SW620 cells; format: functional
# [37] = tested on: NCI-H226; experiment: Cytotoxicity against human NCI-H226 cells; format: functional
# [38] = tested on: UACC-62; experiment: Cytotoxicity against human UACC62 cells; format: functional
# [39] = tested on: SF-539; experiment: Cytotoxicity against human SF539 cells; format: functional
# [40] = tested on: MDA-MB-435; experiment: Cytotoxicity against human MDA-MB-435 cells; format: functional
# [41] = tested on: UACC-257; experiment: Cytotoxicity against human UACC257 cells; format: functional
# [42] = tested on: SR; experiment: Cytotoxicity against human SR cells; format: functional
# [43] = tested on: A549; experiment: Cytotoxicity against human A549 cells; format: functional
# [44] = tested on: SN12C; experiment: Cytotoxicity against human SN12C cells; format: functional
# [45] = tested on: NCI-H23; experiment: Cytotoxicity against human NCI-H23 cells; format: functional
# [46] = tested on: HCC 2998; experiment: Cytotoxicity against human HCC2998 cells; format: functional
# [47] = tested on: RPMI-8226; experiment: Cytotoxicity against human RPMI8226 cells; format: functional
# [48] = Cytotoxicity against human Hs578T cells; format: functional; details: Hs-578T
# [49] = tested on: SK-MEL-2; experiment: Cytotoxicity against human SK-MEL-2 cells; format: functional
compound,measurement,setting,value
C[C@]12CC[C@@H]3c4cc([N+](=O)[O-])c(O)cc4CC[C@H]3[C@@H]1CC[C@@H]2NS(=O)(=O)c1cccc(C(F)(F)F)c1,pIC50,[1],7.17
C[C@]12CC[C@@H]3c4cc(Br)c(O)cc4CC[C@H]3[C@@H]1CC[C@@H]2NS(=O)(=O)c1cccc(C(F)(F)F)c1,pIC50,[1],7.02
C[C@]12CC[C@@H]3c4cc([N+](=O)[O-])c(O)cc4CC[C@H]3[C@@H]1CC[C@@H]2NS(=O)(=O)c1cccc(Br)c1,pIC50,[1],7.30
C[C@]12CC[C@@H]3c4cc([N+](=O)[O-])c(O)cc4CC[C@H]3[C@@H]1CC[C@@H]2NS(=O)(=O)c1ccc(-c2ccccc2)cc1,pIC50,[1],7.48
CC(C)(C)c1ccc(S(=O)(=O)N[C@H]2CC[C@H]3[C@@H]4CCc5cc(O)c([N+](=O)[O-])cc5[C@H]4CC[C@]23C)cc1,pIC50,[1],7.09
C[C@]12CC[C@@H]3c4ccc(O)c([N+](=O)[O-])c4CC[C@H]3[C@@H]1CC[C@@H]2NS(=O)(=O)c1cccc(Br)c1,GI50,[2],1000 nM
same,GI50,[3],1000 nM
same,GI50,[4],1000 nM
same,GI50,[5],1000 nM
same,GI50,[6],1000 nM
same,GI50,[7],1000 nM
same,GI50,[8],2500 nM
same,GI50,[9],1000 nM
same,GI50,[10],1000 nM
same,GI50,[11],1000 nM
same,pIC50,[1],7.92
same,GI50,[12],1000 nM
same,GI50,[13],1000 nM
same,GI50,[14],2200 nM
same,GI50,[15],1000 nM
same,GI50,[16],1000 nM
same,GI50,[17],1000 nM
same,GI50,[18],1000 nM
same,GI50,[19],1000 nM
same,GI50,[20],1000 nM
same,GI50,[21],1000 nM
same,GI50,[22],1000 nM
same,GI50,[23],1000 nM
same,GI50,[24],1000 nM
same,GI50,[25],1000 nM
same,GI50,[26],1900 nM
same,GI50,[27],1600 nM
same,GI50,[28],1000 nM
same,GI50,[29],1000 nM
same,GI50,[30],1500 nM
same,GI50,[31],1000 nM
same,GI50,[32],1000 nM
same,GI50,[33],1000 nM
same,GI50,[34],1000 nM
same,GI50,[35],1000 nM
same,GI50,[36],1000 nM
same,GI50,[37],1000 nM
same,GI50,[38],1000 nM
same,GI50,[39],1000 nM
same,GI50,[40],1000 nM
same,GI50,[41],1000 nM
same,GI50,[42],1000 nM
same,GI50,[43],1000 nM
same,GI50,[44],1000 nM
same,GI50,[45],1000 nM
same,GI50,[46],1000 nM
same,GI50,[47],1000 nM
same,GI50,[48],2100 nM
same,GI50,[49],1000 nM
